In ChEMBL document CHEMBL3997796 (J Med Chem, 2017):
Activity calls are given as the source filed them. The calls are words filed in the database; no cut-off is given here.

Tests used:
4T1 [1] = assay: Growth inhibition of mouse 4T1 cells up to 10 uM after 48 hrs by CellTiter blue assay; type: cell-based; conditions: 4t1, 48 h
4T1 [2] = assay: Growth inhibition of mouse 4T1 cells at 3 uM after 48 hrs by CellTiter blue assay; type: cell-based; conditions: 4t1, 48 h
Autotaxin (Mus musculus) = Autotaxin (Mus musculus) (UniProt Q9R1E6); assay: Inhibition of ATX in paclitaxel-resistant mouse 4T1 cells assessed as potentiation of paclitaxel-induced antiproliferative activity by measuring reduction in cell viability at 5 uM measured after 3 days by CellTiter blue assay
In short: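 Paclitaxel-resistant 4T1-TaxR (stepwise PT 40, 100, 200 nM) grown as mammospheres, 3.5 × 10^3 cells/well in serum-free RPMI with N-2, 20 ng/mL FGF and EGF, 4 days; spheres treated 3 days with 100 nM PT with or without inhibitor at 5 μM; CellTiter Blue; quadruplicate, three experiments.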

Autotaxin [3] = target: T1, Autotaxin (Homo sapiens, UniProt Q13822); assay: Inhibition of ATX (unknown origin) expressed in human A2058 cells assessed as inhibition of LPC-induced cell invasion at 10 uM after 20 hrs by calcein-AM dye based matrigel-mediated Boyden chamber assay
Autotaxin [4] = target: T1, Autotaxin; assay: Inhibition of recombinant human C-terminal FLAg-tagged ATX nucleotide pyrophosphate phosphatase activity expressed in baculovirus infected sf9 cells using pNP-TMP as substrate measured every 2 mins for 1 hr by fluorescence assay
Autotaxin [5] = target: T1, Autotaxin; assay: Competitive inhibition of recombinant human C-terminal FLAg-tagged ATX expressed in baculovirus infected sf9 cells using varying levels of FRET based FS-3 substrate at 0.5 to 2 times IC50 measured every 2 mins for 1 hr by Michaelis-Menten plot analysis
[6] = target: T2, Lysophosphatidic acid receptor 1 (Homo sapiens, UniProt Q92633); assay: Agonist activity at LPA1 receptor (unknown origin) expressed in rat RH7777 cells assessed as increase in intracellular calcium level up to 10 uM measured every 3.42 secs for 70 secs by Fura-2-AM dye based fluorescence assay; type: functional, cell-based
[7] = target: T3, Lysophosphatidic acid receptor 3 (Homo sapiens) (UniProt Q9UBY5); assay: Agonist activity at LPA3 receptor (unknown origin) expressed in rat RH7777 cells assessed as increase in intracellular calcium level up to 10 uM measured every 3.42 secs for 70 secs by Fura-2-AM dye based fluorescence assay; type: functional, cell-based
T3 sequence (whole entry): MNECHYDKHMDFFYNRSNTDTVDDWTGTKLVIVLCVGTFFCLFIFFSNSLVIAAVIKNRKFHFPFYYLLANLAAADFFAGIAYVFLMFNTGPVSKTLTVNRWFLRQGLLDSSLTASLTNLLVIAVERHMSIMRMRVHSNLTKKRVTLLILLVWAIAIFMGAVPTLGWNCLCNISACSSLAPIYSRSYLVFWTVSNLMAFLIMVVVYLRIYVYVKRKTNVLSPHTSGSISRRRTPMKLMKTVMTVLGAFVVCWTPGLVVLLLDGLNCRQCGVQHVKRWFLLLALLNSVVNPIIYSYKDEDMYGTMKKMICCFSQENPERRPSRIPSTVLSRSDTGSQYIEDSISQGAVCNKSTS

[8] = target: Lysophosphatidic acid receptor 2 (Homo sapiens) (UniProt Q9HBW0); assay: Agonist activity at LPA2 receptor (unknown origin) expressed in MEF cells assessed as increase in intracellular calcium level up to 10 uM measured every 3.42 secs for 70 secs by Fura-2-AM dye based fluorescence assay; type: functional, cell-based
[9] = target: Lysophosphatidic acid receptor 4 (Homo sapiens) (UniProt Q99677); assay: Agonist activity at LPA4 receptor (unknown origin) expressed in CHO cells assessed as increase in intracellular calcium level up to 10 uM measured every 3.42 secs for 70 secs by Fura-2-AM dye based fluorescence assay; type: functional, cell-based
[10] = target: Lysophosphatidic acid receptor 5 (Homo sapiens) (UniProt Q9H1C0); assay: Agonist activity at FLAG-tagged LPA5 receptor (unknown origin) expressed in rat B103 cells assessed as increase in intracellular calcium level up to 10 uM measured every 3.42 secs for 70 secs by Fura-2-AM dye based fluorescence assay; type: functional, cell-based
[11] = target: T2, Lysophosphatidic acid receptor 1; assay: Antagonist activity at LPA1 receptor (unknown origin) expressed in rat RH7777 cells assessed as inhibition of LPA-induced intracellular calcium level up to 100 uM measured every 3.42 secs for 70 secs by Fura-2-AM dye based fluorescence assay relative to LPA; type: functional, cell-based
[12] = target: T2, Lysophosphatidic acid receptor 1; assay: Antagonist activity at LPA1 receptor (unknown origin) expressed in rat RH7777 cells assessed as inhibition of LPA-induced intracellular calcium level measured every 3.42 secs for 70 secs by Fura-2-AM dye based fluorescence assay; type: functional, cell-based
[13] = target: T3, Lysophosphatidic acid receptor 3 (Homo sapiens); assay: Antagonist activity at LPA3 receptor (unknown origin) expressed in rat RH7777 cells assessed as inhibition of LPA-induced intracellular calcium level up to 100 uM measured every 3.42 secs for 70 secs by Fura-2-AM dye based fluorescence assay; type: functional, cell-based
[14] = target: Lysophosphatidic acid receptor 2 (Homo sapiens) (UniProt Q9HBW0); assay: Antagonist activity at LPA2 receptor (unknown origin) expressed in MEF cells assessed as inhibition of LPA-induced intracellular calcium level up to 100 uM measured every 3.42 secs for 70 secs by Fura-2-AM dye based fluorescence assay; type: functional, cell-based
[15] = target: Lysophosphatidic acid receptor 4 (Homo sapiens) (UniProt Q99677); assay: Antagonist activity at LPA4 receptor (unknown origin) expressed in CHO cells assessed as inhibition of LPA-induced intracellular calcium level up to 100 uM measured every 3.42 secs for 70 secs by Fura-2-AM dye based fluorescence assay; type: functional, cell-based
[16] = target: Lysophosphatidic acid receptor 5 (Homo sapiens) (UniProt Q9H1C0); assay: Antagonist activity at FLAG-tagged LPA5 receptor (unknown origin) expressed in rat B103 cells assessed as inhibition of LPA-induced intracellular calcium level up to 100 uM measured every 3.42 secs for 70 secs by Fura-2-AM dye based fluorescence assay; type: functional, cell-based
[17] = target: T4, Glycerophosphocholine cholinephosphodiesterase ENPP6 (Homo sapiens) (UniProt Q6UWR7); assay: Inhibition of ENPP6 (unknown origin) using pNPPC as substrate measured every 2 mins for 1 hr by […]
T4 sequence (whole entry): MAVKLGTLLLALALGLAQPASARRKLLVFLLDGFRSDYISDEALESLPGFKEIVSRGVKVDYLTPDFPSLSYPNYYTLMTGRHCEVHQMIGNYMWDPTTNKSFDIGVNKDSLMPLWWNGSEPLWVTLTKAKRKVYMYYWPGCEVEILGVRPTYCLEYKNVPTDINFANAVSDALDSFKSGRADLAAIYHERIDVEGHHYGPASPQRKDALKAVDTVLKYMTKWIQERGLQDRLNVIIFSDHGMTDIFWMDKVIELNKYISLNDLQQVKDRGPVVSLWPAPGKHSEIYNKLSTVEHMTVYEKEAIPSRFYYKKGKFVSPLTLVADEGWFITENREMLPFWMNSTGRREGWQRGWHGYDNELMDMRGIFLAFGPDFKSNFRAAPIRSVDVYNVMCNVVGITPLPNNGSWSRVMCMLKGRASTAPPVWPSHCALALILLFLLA
In short: (§1)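 10 nM ENPP6 or ENPP7, 10 μM pNPPC, compound 0–10 μM, triplicate; ENPP6 buffer 100 mM Tris, 500 mM NaCl, 0.05% Triton pH 9.0; ENPP7 buffer 50 mM Tris, 150 mM NaCl, 10 mM taurocholate pH 8.5; 405 nm absorbance every 2 min for 1 h.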

[18] = target: T5, Ectonucleotide pyrophosphatase/phosphodiesterase family member 7 (Homo sapiens) (UniProt Q6UWV6); assay: Inhibition of ENPP7 (unknown origin) using pNPPC as substrate measured every 2 mins for 1 hr by […]; in short: as §1
T5 sequence (whole entry): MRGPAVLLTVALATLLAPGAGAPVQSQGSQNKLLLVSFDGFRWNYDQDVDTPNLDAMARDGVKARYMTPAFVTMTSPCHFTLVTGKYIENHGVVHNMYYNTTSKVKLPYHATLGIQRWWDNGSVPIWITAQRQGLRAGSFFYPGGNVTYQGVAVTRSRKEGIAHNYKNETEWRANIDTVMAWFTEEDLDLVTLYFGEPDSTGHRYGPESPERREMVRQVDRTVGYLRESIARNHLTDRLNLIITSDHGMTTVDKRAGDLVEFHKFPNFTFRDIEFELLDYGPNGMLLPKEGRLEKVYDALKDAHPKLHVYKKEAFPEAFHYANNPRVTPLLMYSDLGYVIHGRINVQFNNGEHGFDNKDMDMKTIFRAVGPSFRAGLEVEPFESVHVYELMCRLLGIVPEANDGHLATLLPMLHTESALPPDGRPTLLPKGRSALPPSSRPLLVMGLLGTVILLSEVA

Autotaxin [19] = target: T1, Autotaxin; assay: Inhibition of ATX (unknown origin) expressed in human A2058 cells assessed as inhibition of LPC-induced cell invasion after 20 hrs by calcein-AM dye based matrigel-mediated Boyden chamber assay
[20] = Stability in mouse 4T1 cells assessed as parent compound remaining at 10 uM after 16 hrs by LC-MS/MS method; type: ADME, cell-based; conditions: read-out: Stability
In short: (§2)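 4T1 cells (1 × 10^4/well) attached overnight, then 10 μM compound in DMEM with 1% charcoal-stripped FBS (0.1% DMSO final); quadruplicate samples at 0, 16, 40 h, centrifuged, diethyl ether extracted twice, LC-MS/MS peak areas normalized to 0 h.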

[21] = Stability in mouse 4T1 cells assessed as parent compound remaining at 10 uM after 40 hrs by LC-MS/MS method; type: ADME, cell-based; conditions: read-out: Stability; in short: as §2
B16-F10 = assay: Antitumor activity against mouse B16F10 cells implanted in C57BL/6 mouse assessed as reduction in metastatic tumor nodules on lungs at 1 mg/kg, ip administered daily up to 10 days measured on day 21; type: functional, organism-based
In short: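 C57BL/6 mice, 8–12 weeks, given 1 × 10^5 B16F10 cells by tail vein; 1 mg/kg i.p. daily from day 0 (before inoculation) to day 10, vehicle PBS with 1% DMSO and 50 μM charcoal-stripped mouse serum albumin; sacrifice day 21, lung nodules counted; one-way ANOVA with Bonferroni.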

[22] = target: T2, Lysophosphatidic acid receptor 1; assay: Agonist activity at LPA1 receptor (unknown origin) expressed in rat RH7777 cells assessed as increase in intracellular calcium level measured every 3.42 secs for 70 secs by Fura-2-AM dye based fluorescence assay; type: functional, cell-based
Autotaxin [23] = target: T1, Autotaxin; assay: Inhibition of ATX (unknown origin)
4T1 [24] = assay: Growth inhibition of mouse 4T1 cells at 10 uM after 48 hrs by CellTiter blue assay; type: cell-based; conditions: 4t1, 48 h

T2 sequence (Q92633 whole entry): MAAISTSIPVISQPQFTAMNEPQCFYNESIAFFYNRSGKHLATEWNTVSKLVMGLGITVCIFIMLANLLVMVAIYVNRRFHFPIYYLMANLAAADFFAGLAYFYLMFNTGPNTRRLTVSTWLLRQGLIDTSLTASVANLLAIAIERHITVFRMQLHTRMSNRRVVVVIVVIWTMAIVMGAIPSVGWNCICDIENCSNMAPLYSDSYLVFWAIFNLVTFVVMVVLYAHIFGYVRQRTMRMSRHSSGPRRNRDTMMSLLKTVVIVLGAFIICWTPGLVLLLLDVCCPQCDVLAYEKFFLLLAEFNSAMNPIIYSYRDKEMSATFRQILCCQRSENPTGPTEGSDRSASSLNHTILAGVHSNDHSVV
Sequence of Lysophosphatidic acid receptor 4 (Homo sapiens) (Q99677 whole entry): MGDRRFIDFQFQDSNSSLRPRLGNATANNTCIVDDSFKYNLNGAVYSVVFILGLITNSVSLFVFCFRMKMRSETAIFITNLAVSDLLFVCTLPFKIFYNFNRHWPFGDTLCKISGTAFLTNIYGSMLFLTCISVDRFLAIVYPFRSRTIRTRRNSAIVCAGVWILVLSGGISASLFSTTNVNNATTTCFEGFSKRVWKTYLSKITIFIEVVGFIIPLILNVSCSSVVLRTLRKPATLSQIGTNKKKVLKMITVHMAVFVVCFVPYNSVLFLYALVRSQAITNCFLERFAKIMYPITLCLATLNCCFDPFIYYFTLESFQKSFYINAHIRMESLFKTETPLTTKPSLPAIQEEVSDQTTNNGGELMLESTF
Sequence of Lysophosphatidic acid receptor 5 (Homo sapiens) (Q9H1C0 whole entry): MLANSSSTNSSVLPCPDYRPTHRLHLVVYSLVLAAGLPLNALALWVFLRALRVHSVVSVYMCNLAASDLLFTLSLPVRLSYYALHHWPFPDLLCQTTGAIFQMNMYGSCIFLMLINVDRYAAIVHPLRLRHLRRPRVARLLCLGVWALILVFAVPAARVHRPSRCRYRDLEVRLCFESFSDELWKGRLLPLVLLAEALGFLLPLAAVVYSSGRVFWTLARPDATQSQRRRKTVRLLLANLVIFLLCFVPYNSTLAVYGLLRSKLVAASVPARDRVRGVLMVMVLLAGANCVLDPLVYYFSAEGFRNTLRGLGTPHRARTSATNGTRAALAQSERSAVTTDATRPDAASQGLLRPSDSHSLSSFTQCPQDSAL
Sequence of Lysophosphatidic acid receptor 2 (Homo sapiens) (Q9HBW0 whole entry): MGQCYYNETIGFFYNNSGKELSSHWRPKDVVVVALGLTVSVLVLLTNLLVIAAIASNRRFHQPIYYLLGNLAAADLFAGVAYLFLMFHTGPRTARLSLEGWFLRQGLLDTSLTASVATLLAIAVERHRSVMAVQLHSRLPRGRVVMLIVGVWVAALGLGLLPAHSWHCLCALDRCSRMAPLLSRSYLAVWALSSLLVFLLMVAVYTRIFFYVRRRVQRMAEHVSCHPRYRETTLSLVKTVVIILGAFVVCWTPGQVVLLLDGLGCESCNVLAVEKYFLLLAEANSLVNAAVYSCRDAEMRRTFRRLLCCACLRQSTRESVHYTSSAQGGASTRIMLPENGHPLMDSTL

Row | SMILES | inhibition (Autotaxin [3]) | inhibition (Autotaxin [4]) | inhibition (Autotaxin [5]) | Activity [6] | Activity [7] | Activity [8] | Activity [9] | Activity [10] | Emax [11] [%] | IC50 ([12]; read-out: IC50) [µM] | inhibition [13] | inhibition [14] | inhibition [15] | inhibition [16] | inhibition [17] | inhibition [18] | inhibition (Autotaxin [19]) | remaining at 16 h, 10 µM [20] [%] | remaining at 40 h, 10 µM [21] [%] | Activity (4T1 [1]) | also measured
1 | O=C(Nc1cc(F)c(Cl)c(F)c1)c1cc(S(=O)(=O)N2CCOCC2)c(Cl)cc1Cl | Active | inactive | Active | inactive | inactive | inactive | inactive | inactive | 51 | 6 to 6.12 | inactive | inactive | inactive | inactive | inactive | inactive | Dose-dependent effect | 101 | 108 | Non-Toxic | 
2 | O=C(Nc1cc(F)c(F)c(F)c1)c1cc(S(=O)(=O)N2CCOCC2)c(Cl)cc1Cl | Active | inactive | Active | inactive | inactive | inactive | inactive | inactive | 46.1 | 14 to 14.5 | inactive | inactive | inactive | inactive | inactive | inactive | Dose-dependent effect |  |  | Non-Toxic | Activity (B16-F10): Active; inhibition (Autotaxin (Mus musculus)): 25 to 30%
3 | CCCCCCCC/C=C\CCCCCCCC(=O)OCC(O)COP(=O)(O)O (configuration not stated) |  |  |  |  |  |  |  |  |  |  |  |  |  |  |  |  |  |  |  |  | EC50 [22]: 0.08 µM
4 | O=C(Nc1cccc(F)c1)c1cc(S(=O)(=O)N2CCOCC2)c(Cl)cc1Cl |  | inactive | Active |  |  |  |  |  |  |  |  |  |  |  | inactive | inactive |  | 79.7 | 79.5 |  | IC50 (Autotaxin [23]): 0.116 µM
5 | O=S(=O)(c1cc(C(=S)Nc2cc(F)c(F)c(F)c2)c(Cl)cc1Cl)N1CCOCC1 | Active | inactive | Active |  |  |  |  |  |  |  | inactive | inactive | inactive | inactive | inactive | inactive | Dose-dependent effect | 93.2 | 102 |  | IC50 [12]: Not Active; Activity (B16-F10): Active; Activity (4T1 [24]): Toxic

The next lines start with results.

Row | inhibition (Autotaxin [3]) | inhibition (Autotaxin [4]) | inhibition (Autotaxin [5]) | Activity [6] | Activity [7] | Activity [8] | Activity [9] | Activity [10] | Emax [11] [%] | IC50 ([12]; read-out: IC50) [µM] | inhibition [13] | inhibition [14] | inhibition [15] | inhibition [16] | inhibition [17] | inhibition [18] | inhibition (Autotaxin [19]) | remaining at 16 h, 10 µM [20] [%] | remaining at 40 h, 10 µM [21] [%] | SMILES | Activity (4T1 [1]) | also measured
6 | Active |  |  |  |  |  |  |  |  |  |  |  |  |  |  |  |  |  |  | CCCCCCCCCCCCCCCc1ccc(CP(=O)(O)O)cc1 | Non-Toxic | Activity (4T1 [2]): Toxic; inhibition (Autotaxin (Mus musculus)): 25 to 30%
7 |  | inactive | Active | inactive | inactive | inactive | inactive | inactive | 50 | 18 to 18.4 | inactive | inactive | inactive | inactive | inactive | inactive |  |  |  | O=C(Nc1cc(Cl)c(F)c(Cl)c1)c1cc(S(=O)(=O)N2CCOCC2)c(Cl)cc1Cl |  | 
